Here are results for three compounds from ChEMBL document CHEMBL1649113, “Efficacy of the combination of tachyplesin III and clarithromycin in rat models of Escherichia coli sepsis” (Antimicrob Agents Chemother, 2008).

For data set [1], the system named is Escherichia coli. Briefly: Antibacterial activity against Escherichia coli ATCC 25922 assessed as inhibition of bacterial growth at 4 mg/L. Type of data set: functional, organism-based.
Data set [2] relates to Rattus norvegicus. Briefly: Decrease in endotoxin level in plasma of Escherichia coli serotype 0111:B4 infected Wistar rat at 1 mg/kg, iv administered immediately after LPS challenge. Type of data set: functional, organism-based. Details: dose 1 mg/kg. The method in brief: (§1)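 Anaesthetised male Wistar rats (15 per group) given 1.0 mg E. coli 0111:B4 LPS i.p. in 500 μl saline, treated immediately; saline controls. Tail-vein blood sampled into EDTA at 0, 2, 6, 12 and 36 h. Endotoxin by Limulus amebocyte lysate: plasma twofold diluted, heated 5 min at 75°C, read against a 0–0.5 EU/ml standard curve. TNF-α by sandwich ELISA at 450 nm, in duplicate, lower limit 0.05 ng/ml.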

The subject of data set [3] is Rattus norvegicus. Briefly: Decrease in TNF-alpha level in plasma of Escherichia coli serotype 0111:B4 infected Wistar rat at 1 mg/kg, iv administered immediately after LPS challenge. More on the design: dose 1 mg/kg. Type of data set: functional, organism-based. The method in brief:
as §1

In data set [4] the test system is Escherichia coli. Briefly: Antibacterial activity against Escherichia coli ATCC 25922 by CLSI method in presence of 2 mg/L tachyplesin 3. Type of data set: functional. The method in brief: (§2)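 Permeabilisation assay: 1 × 10^5 CFU added to twofold clarithromycin dilutions (1,000–0.5 μg/ml) in Iso-Sensitest broth, with or without peptide. Clarithromycin MIC compared with and without peptide. The lowest peptide level needed for sensitivity to 30 μg/ml clarithromycin was also determined.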

Data set [5] has as its system Rattus norvegicus. Briefly: Toxicity in Wistar rat assessed as effect on physiological parameters at 1 mg/kg, iv. Details: dose 1 mg/kg, route intravenous. Type of data set: organism-based. The note with it: in vivo. The method, boiled down: (§3)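 Rats receiving the peptide were watched for local inflammation, anorexia, weight loss, diarrhoea, fever and behavioural change. A separate uninfected group given 1 mg/kg peptide was monitored for temperature, pulse, blood pressure, respiration and oxygenation.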

Data set [6] relates to Escherichia coli. Put plainly: Antibacterial activity against 1x10^9 CFU Escherichia coli ATCC 25922 infected Wistar rat assessed as rat mortality at 60 mg/kg, iv administered immediately after bacterial challenge measured 72 hrs postinfection (Rvb mortality = 100%). Type of data set: functional.
Data set [7] concerns Escherichia coli. Briefly: Antibacterial activity against Escherichia coli clinical isolates by CLSI method in presence of 2 mg/L tachyplesin 3. Type of data set: functional. The method in brief:
as §2

Data set [8] relates to Escherichia coli. Briefly: Antibacterial activity against Escherichia coli ATCC 25922 by CLSI method. Type of data set: functional. The method, boiled down:
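Broth MIC by CLSI (NCCLS M7-A6) dilution method, run in triplicate.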

For data set [9], the system named is Escherichia coli. Put plainly: Antibacterial activity against Escherichia coli by CLSI method in presence of 2 mg/L tachyplesin 3. Type of data set: functional, organism-based. The method in brief:
as §2

The subject of data set [10] is Escherichia coli. Put plainly: Antibacterial activity against 1x10^9 CFU Escherichia coli ATCC 25922 infected Wistar rat assessed as rat bacterial count in peritoneal fluid at 50 mg/kg, iv administered immediately after bacterial challenge measured 72 hrs postinfection (Rvb= 8.86 logCFU/ml). Type of data set: functional. The method in brief: (§4)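 Male Wistar rats (3–5 months, 300–400 g) under ketamine/xylazine anaesthesia, inoculated i.p. with 1 × 10^9 CFU log-phase E. coli ATCC 25922 in 1 ml saline. Drug given immediately after challenge; saline controls; 15 rats per group. Survivors killed at end of 72 h. Peritoneal lavage with 10 ml saline, plated on blood agar at 35°C for 48 h, aerobic and anaerobic. Detection limit ≤2 log10 CFU/ml. Mean ± SD.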

Data set [11] has as its system Escherichia coli. Briefly: Antibacterial activity against Escherichia coli ATCC 25922 assessed as bacterial count after 24 hrs. Type of data set: functional.
The test system of data set [12] is Rattus norvegicus. Put plainly: Toxicity in Wistar rat assessed as occurrence of adverse events at 1 mg/kg, iv. Details: dose 1 mg/kg, route intravenous. Type of data set: organism-based. The note with it: in vivo. The method, boiled down:
as §3

In data set [13] the test system is Escherichia coli. Put plainly: Antibacterial activity against 1x10^9 CFU Escherichia coli ATCC 25922 infected Wistar rat assessed as rat mortality at 1 mg/kg, iv administered immediately after bacterial challenge measured 72 hrs postinfection (Rvb mortality = 100%). Type of data set: functional.
Data set [14] relates to Escherichia coli. Briefly: Antibacterial activity against Escherichia coli ATCC 25922 by CLSI method in presence of tachyplesin 3. Type of data set: functional.
In data set [15] the test system is Escherichia coli. Put plainly: Antibacterial activity against 1x10^9 CFU Escherichia coli ATCC 25922 infected Wistar rat assessed as rat bacterial count in peritoneal fluid at 1 mg/kg, iv administered immediately after bacterial challenge measured 72 hrs postinfection (Rvb= 8.86 logCFU/ml). Type of data set: functional. The method in brief: as §4
Data set [16] deals with Escherichia coli. Briefly: Antibacterial activity against Escherichia coli ATCC 25922 by CLSI method in presence of clarithromycin. Type of data set: functional.

Converted amounts (≈) assume the structure as drawn. The source made the active and inactive calls. No cut-off for these calls is given here. Bridge positions count the residues as written; N and C are the ends. Peptide text beside a SMILES is read from it.

On to `CC[C@H](C)[C@H](NC(=O)CNC(=O)[C@H](CCCNC(=N)N)NC(=O)[C@H](Cc1ccc(O)cc1)NC(=O)[C@H](CS)NC(=O)[C@@H](NC(=O)[C@H](CCCNC(=N)N)NC(=O)[C@H](Cc1ccccc1)NC(=O)[C@H](CS)NC(=O)[C@H](Cc1c[nH]c2ccccc12)NC(=O)[C@@H](N)CCCCN)C(C)C)C(=O)N[C@@H](CS)C(=O)N[C@@H](Cc1ccc(O)cc1)C(=O)N[C@@H](CCCNC(=N)N)C(=O)N[C@@H](CCCCN)C(=O)N[C@@H](CS)C(=O)N[C@@H](CCCNC(=N)N)C(N)=O` (H-KWCFRVCYRGICYRKCR-NH2), for which the inhibition entry in the data set on Escherichia coli [1] is “Active”. Moreover, the outcome with Rattus norvegicus [2] and in the data set with Rattus norvegicus [3] was Active.
As to `CC[C@H]1OC(=O)[C@H](C)[C@@H](O[C@H]2C[C@@](C)(OC)[C@@H](O)[C@H](C)O2)[C@H](C)[C@@H](O[C@@H]2O[C@H](C)C[C@H](N(C)C)[C@H]2O)[C@](C)(OC)C[C@@H](C)C(=O)[C@H](C)[C@@H](O)[C@]1(C)O` [CLARITHROMYCIN], the MIC (in general, the least concentration at which growth counts as inhibited) worked out at 32 µg/mL in the data set on Escherichia coli [4], 32 µg/mL with Escherichia coli [7] and 128 µg/mL (≈ 171 µM) with Escherichia coli [8]. The Activity result in the data set with Rattus norvegicus [5] is given as “Non-toxic”; in the data set on Escherichia coli [6], 66.6%. The inhibition entry with Escherichia coli [9] is “Active”. Besides, in the data set on Escherichia coli [10], the log10CFU/ml was determined as 6.68.
In the case of `CC[C@H](C)[C@@H]1NC(=O)CNC(=O)[C@H](CCCNC(=N)N)NC(=O)[C@H](Cc2ccc(O)cc2)NC(=O)[C@@H]2CSSC[C@H](NC1=O)C(=O)N[C@@H](Cc1ccc(O)cc1)C(=O)N[C@@H](CCCNC(=N)N)C(=O)N[C@@H](CCCCN)C(=O)N[C@H](C(=O)N[C@@H](CCCNC(=N)N)C(N)=O)CSSC[C@H](NC(=O)[C@H](Cc1c[nH]c3ccccc13)NC(=O)[C@@H](N)CCCCN)C(=O)N[C@@H](Cc1ccccc1)C(=O)N[C@@H](CCCNC(=N)N)C(=O)N[C@@H](C(C)C)C(=O)N2` [TACHYPLESIN III] (H-KWCFRVCYRGICYRKCR-NH2; disulfide 3-16, 7-12), the CFU in the data set with Escherichia coli [11] is 5.65 ×10⁶ /ml. For the same compound, the Activity entry was “Non-toxic” in the data set on Rattus norvegicus [12] and 33.3% in the data set with Escherichia coli [13]. For the same compound, the “fractional inhibitory concentration index (FICI)” value with Escherichia coli [14] and in the data set with Escherichia coli [16] was 0.385 in each case. Further, in the data set with Escherichia coli [15], the log10CFU/ml worked out at 4.46.
